Experimental data taken from ChEMBL document CHEMBL1145938, “Synthesis and structure-activity relationship of aminobenzophenones. A novel class of p38 MAP kinase inhibitors with high antiinflammatory activity” (J Med Chem, 2003).

What was measured:
[1] = molecular target: T1, MAP kinase p38 (Homo sapiens, UniProt O15264+Q15759+Q16539+P53778); experiment: In vitro inhibition of TNF-alpha release from LPS stimulated human peripheral blood mononuclear cells.; format: functional
How it was run: (§1)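 Human PBMC from buffy coats (Lymphoprep), 5×10^5 cells/mL in RPMI1640 with 2% FCS, glutamine, penicillin/streptomycin; 30 min preincubation with compound, then LPS stimulation, 18 h at 37 °C, 5% CO2.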

[2] = molecular target: T2, Myeloperoxidase (Mus musculus) (UniProt P11247); experiment: Inhibition of myeloperoxidase (MPO) activity induced by oxazolone in murine allergic contact dermatitis model at 0.5 mg/ear at 72 hr (in vivo)
T2 sequence (whole entry): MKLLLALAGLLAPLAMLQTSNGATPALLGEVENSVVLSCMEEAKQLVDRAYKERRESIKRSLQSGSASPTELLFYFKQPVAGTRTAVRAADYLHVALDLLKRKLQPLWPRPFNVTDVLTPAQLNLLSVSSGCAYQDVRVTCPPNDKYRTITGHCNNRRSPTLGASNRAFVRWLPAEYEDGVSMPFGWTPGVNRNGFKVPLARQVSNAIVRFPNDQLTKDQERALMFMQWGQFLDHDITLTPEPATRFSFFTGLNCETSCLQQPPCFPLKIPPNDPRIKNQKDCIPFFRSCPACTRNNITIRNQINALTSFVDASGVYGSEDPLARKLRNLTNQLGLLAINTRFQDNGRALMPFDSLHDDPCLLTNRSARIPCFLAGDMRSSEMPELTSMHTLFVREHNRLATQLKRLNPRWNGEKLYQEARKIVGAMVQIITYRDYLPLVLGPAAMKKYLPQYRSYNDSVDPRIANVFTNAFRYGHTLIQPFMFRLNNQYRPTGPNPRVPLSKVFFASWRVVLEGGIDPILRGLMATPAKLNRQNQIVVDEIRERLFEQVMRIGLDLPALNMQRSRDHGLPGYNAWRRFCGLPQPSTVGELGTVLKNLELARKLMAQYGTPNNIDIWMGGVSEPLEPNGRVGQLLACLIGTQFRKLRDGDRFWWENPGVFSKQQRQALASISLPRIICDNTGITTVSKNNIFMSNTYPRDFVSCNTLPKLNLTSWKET

[3] = molecular target: T1, MAP kinase p38; experiment: In vitro inhibition of cytokine IL-8 release by human peripheral blood mononuclear cells
[4] = molecular target: T1, MAP kinase p38; experiment: In vitro inhibition of cytokine IL-6 release by human […]; format: functional
How it was run: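 PBMC isolated from buffy coats, 5×10^5 cells/mL in RPMI1640 plus 2% FCS, glutamine and antibiotics. Compound added 30 min before LPS; culture 6 h. Supernatant IL-6 or IL-8 quantified by ELISA kits.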

[5] = species: Homo sapiens; experiment: In vitro inhibition of gamma-interferon release by human […]; format: functional
How it was run: (§2)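 Human PBMC were isolated from buffy coats and diluted 1:1 in saline. Cells were held at 5×10^5 cells/mL in RPMI1640 with 2 mM glutamine and penicillin/streptomycin, then preincubated 30 min with compound. IL-12: 2% FCS, IFN-γ 95 ng/mL for 18 h, then LPS for 24 h. IL-2 and IFN-γ: 10% FCS, phytohemagglutinin for 48 h. Supernatant cytokine measured by sandwich ELISA.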

[6] = molecular target: Mitogen-activated protein kinase 8 (Homo sapiens) (UniProt P45983); experiment: Inhibition of c-Jun N-terminal kinase 1 at 10 uM
How it was run: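 JNK1 activity from UV-stimulated MCF-7 cells, measured with a JNK1 kinase kit in presence of compound.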

[7] = molecular target: Mitogen-activated protein kinase 11 (Homo sapiens) (UniProt Q15759); experiment: Inhibition of Mitogen-activated protein kinase p38 beta at 1 uM
How it was run: (§3)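 FLAG-tagged p38 isoform cDNA (β2, γ or δ) transfected into COS-1 cells; kinase activity of the expressed isoform measured with compound at 1 μM.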

[8] = molecular target: T3, Mitogen-activated protein kinase 14 (Homo sapiens, UniProt Q16539); experiment: Inhibition of Mitogen-activated protein kinase p38 alpha at 1 uM
How it was run: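 FLAG-tagged p38α cDNA was transfected into COS-1 cells. Kinase activity of the expressed isoform was measured with compound at 1 μM.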

[9] = molecular target: T2, Myeloperoxidase (Mus musculus); experiment: Inhibition of myeloperoxidase (MPO) activity induced by TPA in murine chronic irritative contact dermatitis model at 0.5 mg/ear (in vivo); format: organism-based
[10] = test system: Mus musculus; experiment: Inhibition of ear weight induced by 12-O-tetradecanoylphorbol-13-acetate (TPA) in murine chronic irritative contact dermatitis model at 0.5 mg/ear (in vivo); format: functional
How it was run: (§4)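 Murine TPA-induced chronic irritative ear dermatitis, with compound given topically per ear. Ear swelling and ear weight were determined 5 h after the last application. Values are mean % inhibition ± SEM of three to five experiments.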

[11] = molecular target: T1, MAP kinase p38; experiment: In vitro inhibition of IL1-beta release from LPS stimulated human peripheral blood mononuclear cells.; format: functional; how it was run: as §1
[12] = species: Mus musculus; experiment: Inhibition of ear swelling induced by oxazolone induced murine allergic contact dermatitis model at 0.5 mg/ear at 48 hr; format: functional
How it was run: (§5)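 Groups of six female inbred BALB/cABOM mice (18–21 g) were sensitized with oxazolone on the clipped abdomen 7 days before right-ear challenge. Compound in acetone (20 μL) or vehicle was applied once, 30 min after challenge. Ear swelling (right minus left ear thickness) was read at 24, 48 and 72 h. Values are mean % inhibition ± SEM of four or five experiments.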

[13] = species: Mus musculus; experiment: Inhibition of ear swelling in oxazolone-induced murine allergic contact dermatitis at 0.5 mg/ear at 24 hr; format: functional; how it was run: as §5
[14] = molecular target: Mitogen-activated protein kinase; ERK1/ERK2 (Homo sapiens) (UniProt P27361+P28482); experiment: Inhibition of Mitogen-activated protein kinase 3/Mitogen-activated protein kinase 1 (ERK) at 10 uM; format: protein assay
How it was run: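 MCF-7 cells stimulated with EGF; ERK1/2 activity measured with a modified cell-signalling ERK1/2 kinase kit in presence of compound.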

[15] = molecular target: T1, MAP kinase p38; experiment: In vitro inhibition of cytokine IL-10 release by human […]; format: functional
How it was run: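 Buffy-coat PBMC at 5×10^5 cells/mL in RPMI1640 with 10% FCS, glutamine, antibiotics; 30 min compound preincubation, then phytohemagglutinin stimulation and 48 h incubation.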

[16] = molecular target: T4, Mitogen-activated protein kinase 12 (Homo sapiens) (UniProt P53778); experiment: Inhibition of Mitogen-activated protein kinase p38 gamma at 1 uM; how it was run: as §3
T4 sequence (whole entry): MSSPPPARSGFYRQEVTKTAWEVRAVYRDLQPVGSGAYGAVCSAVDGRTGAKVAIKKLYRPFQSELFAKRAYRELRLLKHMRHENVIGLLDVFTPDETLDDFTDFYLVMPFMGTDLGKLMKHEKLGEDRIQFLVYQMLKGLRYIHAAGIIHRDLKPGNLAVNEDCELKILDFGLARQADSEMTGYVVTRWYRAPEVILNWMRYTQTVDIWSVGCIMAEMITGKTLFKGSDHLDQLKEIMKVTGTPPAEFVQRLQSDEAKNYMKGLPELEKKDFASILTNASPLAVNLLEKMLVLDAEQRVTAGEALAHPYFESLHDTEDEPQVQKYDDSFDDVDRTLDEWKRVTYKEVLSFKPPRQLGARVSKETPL

[17] = species: Homo sapiens; experiment: In vitro inhibition of cytokine IL-2 release by human […]; format: functional; how it was run: as §2
[18] = species: Homo sapiens; experiment: In vitro inhibition of cytokine IL-12 release by human […]; format: functional; how it was run: as §2
[19] = species: Mus musculus; experiment: Inhibition of ear swelling induced by oxazolone induced murine allergic contact dermatitis model at 0.5 mg/ear at 72 hr; format: functional; how it was run: as §5
[20] = test system: Mus musculus; experiment: Inhibition of ear swelling induced by 12-O-tetradecanoylphorbol-13-acetate (TPA) in murine chronic irritative contact dermatitis model at 0.5 mg/ear (in vivo); format: functional; how it was run: as §4
[21] = molecular target: T5, Mitogen-activated protein kinase 13 (Homo sapiens) (UniProt O15264); experiment: Inhibition of Mitogen-activated protein kinase p38 delta at 1 uM; how it was run: as §3
T5 sequence (whole entry): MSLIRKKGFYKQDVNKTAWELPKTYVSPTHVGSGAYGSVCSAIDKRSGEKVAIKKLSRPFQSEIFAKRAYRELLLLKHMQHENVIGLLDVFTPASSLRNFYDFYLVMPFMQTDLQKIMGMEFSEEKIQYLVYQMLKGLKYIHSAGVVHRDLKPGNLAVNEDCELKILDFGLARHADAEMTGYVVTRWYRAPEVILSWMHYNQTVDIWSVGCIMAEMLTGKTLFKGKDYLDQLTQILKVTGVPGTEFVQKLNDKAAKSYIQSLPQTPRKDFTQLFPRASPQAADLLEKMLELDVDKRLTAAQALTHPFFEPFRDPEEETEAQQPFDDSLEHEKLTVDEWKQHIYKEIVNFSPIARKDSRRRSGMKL

[22] = molecular target: T3, Mitogen-activated protein kinase 14; experiment: In vitro inhibitory activity determined against human mitogen-activated protein kinase p38 alpha
[23] = test system: Mus musculus; experiment: Inhibition of ear swelling in oxazolone induced murine allergic contact dermatitis model at 0.5 mg/ear at 48 hr (in vivo); format: functional; how it was run: as §5
[24] = test system: Mus musculus; experiment: Inhibition of ear swelling in oxazolone induced murine allergic contact dermatitis model at 0.5 mg/ear at 72 hr (in vivo); format: functional; how it was run: as §5
[25] = test system: Mus musculus; experiment: Inhibition of ear swelling in oxazolone-induced murine allergic contact dermatitis at 0.5 mg/ear at 24 hr (in vivo); format: functional; how it was run: as §5
[26] = test system: Mus musculus; experiment: Inhibition of ear swelling induced by oxazolone in murine allergic contact dermatitis model at 0.001 mg/ear at 24 hr (in vivo); format: functional; how it was run: as §5
[27] = test system: Mus musculus; experiment: Inhibition of ear swelling induced by oxazolone in murine allergic contact dermatitis model at 0.001 mg/ear at 72 hr (in vivo); format: functional; how it was run: as §5
[28] = molecular target: T2, Myeloperoxidase (Mus musculus); experiment: Inhibition of myeloperoxidase (MPO) activity induced by oxazolone in murine allergic contact dermatitis model at 0.001 mg/ear at 24 hr (in vivo); format: organism-based
[29] = test system: Mus musculus; experiment: Inhibition of ear swelling induced by oxazolone in murine allergic contact dermatitis model at 0.5 mg/ear at 48 hr (in vivo)

T3 sequence (Q16539 whole entry, canonical isoform): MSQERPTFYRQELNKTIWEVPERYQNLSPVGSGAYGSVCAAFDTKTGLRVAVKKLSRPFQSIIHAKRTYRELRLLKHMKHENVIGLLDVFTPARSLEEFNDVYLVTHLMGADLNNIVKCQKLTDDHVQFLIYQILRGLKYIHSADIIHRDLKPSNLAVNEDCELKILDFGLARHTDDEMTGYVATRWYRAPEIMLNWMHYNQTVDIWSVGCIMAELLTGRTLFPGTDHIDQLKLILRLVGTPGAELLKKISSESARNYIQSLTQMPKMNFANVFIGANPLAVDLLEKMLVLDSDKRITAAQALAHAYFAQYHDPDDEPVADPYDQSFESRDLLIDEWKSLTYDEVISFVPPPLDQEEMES
Mitogen-activated protein kinase; ERK1/ERK2 (Homo sapiens), sequence (P27361 whole entry, looked up): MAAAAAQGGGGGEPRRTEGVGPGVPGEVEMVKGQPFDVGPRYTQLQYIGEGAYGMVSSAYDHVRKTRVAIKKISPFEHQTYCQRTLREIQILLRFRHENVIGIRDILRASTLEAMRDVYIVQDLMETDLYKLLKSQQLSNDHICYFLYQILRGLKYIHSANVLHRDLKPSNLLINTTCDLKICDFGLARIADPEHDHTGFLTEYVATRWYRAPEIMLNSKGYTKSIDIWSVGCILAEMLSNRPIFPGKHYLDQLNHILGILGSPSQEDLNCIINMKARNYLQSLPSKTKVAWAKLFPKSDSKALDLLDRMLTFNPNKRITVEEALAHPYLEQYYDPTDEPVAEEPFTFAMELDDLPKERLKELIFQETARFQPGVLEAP
Mitogen-activated protein kinase; ERK1/ERK2 (Homo sapiens), sequence (P28482 whole entry, looked up): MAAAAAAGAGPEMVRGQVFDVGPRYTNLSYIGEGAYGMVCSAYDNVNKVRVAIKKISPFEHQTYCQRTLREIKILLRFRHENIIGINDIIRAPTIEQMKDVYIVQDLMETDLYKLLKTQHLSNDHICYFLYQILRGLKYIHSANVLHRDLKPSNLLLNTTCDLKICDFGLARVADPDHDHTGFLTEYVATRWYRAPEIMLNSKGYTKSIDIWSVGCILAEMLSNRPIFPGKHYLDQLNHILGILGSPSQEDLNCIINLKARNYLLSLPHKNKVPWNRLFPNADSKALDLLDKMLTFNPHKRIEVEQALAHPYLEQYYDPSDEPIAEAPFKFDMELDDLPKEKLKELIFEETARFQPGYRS
Mitogen-activated protein kinase 11 (Homo sapiens), sequence (Q15759 whole entry, canonical isoform): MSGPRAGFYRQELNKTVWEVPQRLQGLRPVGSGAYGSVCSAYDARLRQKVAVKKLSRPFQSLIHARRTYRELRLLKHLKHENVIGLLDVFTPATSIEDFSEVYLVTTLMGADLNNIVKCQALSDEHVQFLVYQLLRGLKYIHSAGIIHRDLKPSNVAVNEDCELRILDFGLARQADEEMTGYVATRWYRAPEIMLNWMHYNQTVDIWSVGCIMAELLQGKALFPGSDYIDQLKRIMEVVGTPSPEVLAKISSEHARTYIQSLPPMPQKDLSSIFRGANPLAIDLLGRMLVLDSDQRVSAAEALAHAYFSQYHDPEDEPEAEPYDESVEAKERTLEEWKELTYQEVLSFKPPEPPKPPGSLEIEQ
Mitogen-activated protein kinase 8 (Homo sapiens), sequence (P45983 whole entry): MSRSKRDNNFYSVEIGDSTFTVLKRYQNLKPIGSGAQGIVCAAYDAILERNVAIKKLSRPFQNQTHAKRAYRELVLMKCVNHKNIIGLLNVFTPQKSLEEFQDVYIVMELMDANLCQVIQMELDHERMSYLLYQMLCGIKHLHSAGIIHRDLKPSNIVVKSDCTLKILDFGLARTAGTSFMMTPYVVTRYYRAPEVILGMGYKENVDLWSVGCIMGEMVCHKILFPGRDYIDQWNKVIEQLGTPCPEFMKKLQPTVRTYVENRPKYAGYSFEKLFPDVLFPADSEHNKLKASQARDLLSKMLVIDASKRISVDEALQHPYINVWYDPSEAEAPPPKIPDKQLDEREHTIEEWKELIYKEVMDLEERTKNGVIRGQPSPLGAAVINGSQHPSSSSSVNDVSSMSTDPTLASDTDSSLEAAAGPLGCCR

Compound | IC50 [1] | inhibition [2] | IC50 [3] | IC50 [4] | IC50 [5] | inhibition [7] | inhibition [8] | inhibition [9] | Inhibition [10] | IC50 [11] | inhibition [14] | IC50 [15] | inhibition [16] | IC50 [17] | IC50 [18] | Inhibition [20] | inhibition [21] | IC50 [22] | further results
Cc1ccccc1C(=O)c1ccc(Nc2ccc(Br)cc2N)cc1Cl | 0.005 µM | 56% | 0.004 µM | 0.017 µM | > 1 µM | 93% | 82% | 79% | 34% | 0.03 µM | 0% | 0.074 µM | 0% | > 1 µM | > 1 µM | 27% | 0% | 0.039 µM | inhibition [6]: 0%; Inhibition [12]: 38%; Inhibition [13]: 35%; Inhibition [19]: 46%
Cc1ccccc1C(=O)c1ccc(Nc2ccccc2N)cc1Cl | 0.006 µM | 56% | 0.006 µM | 0.018 µM | > 1 µM | 93% | 88% | 73% | 27% | 0.014 µM | 20% | 0.012 µM | 0% | > 1 µM | > 1 µM | 37% | 8% | 0.01 µM | Inhibition [23]: 46%; Inhibition [24]: 46%; Inhibition [25]: 43%
CCCCO[C@]1(C(=O)CO)CCC2C3CCC4=CC(=O)CCC4(C)C3C(O)CC21C (some centres not stated) | – | – | – | – | – | – | – | – | – | – | – | – | – | – | – | – | – | – | Inhibition [26]: 43%; Inhibition [27]: 55%; inhibition [28]: 41%; Inhibition [29]: 55%
